For 88 compounds, inhibition results are on record in PubChem BioAssay AID1885 (Broad Institute, 2009).

SMILES strings stand for the structures. Screen size: about 300,000 compounds; about 4,400 (1.5%) were called active. The sample as a whole holds a higher share of actives than the screen did. Unmarked numbers belong to inactive results.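 How the source made its calls: active means mean inhibition across valid replicates above about 55% (limit read from the data); inconclusive means mean below that limit but half or more replicates reach it; inactive means mean below it, under half of replicates reach it.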

By inhibition is commonly meant the drop in the measured response relative to a control, in per cent.

This assay is described as follows: inhibitors of intracellular T. cruzi growth, primary screen, luminescence, NIH3T3 host cells (AID 1885).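 Further: signal also drops with host cell toxicity which is not excluded here; 0% = plate median of DMSO wells and 100% = zero luminescence signal; higher percent means less beta-gal luminescence so fewer parasites.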 To be noted: T. cruzi beta-gal in NIH3T3, luminescence, 90 h; stronger effect = higher value; concentration not given here. Put shortly: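 Assay system: NIH/3T3 fibroblasts plus reporter T. cruzi. Amount: NIH/3T3 cells, 5,000 per well. Buffer or medium: DMEM, 2% fetal bovine serum. Doses: compound pinned at 50 nL/well, DMSO. Schedule: ≥90 h infection period, 3 h prior cell attachment. Signal: luminescent β-galactosidase signal after 60 min lysis. Read-out: parasite load inhibition, %.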
As to `O=C1C(=O)N(CC2COc3ccccc3O2)c2ccccc21` (stereo not drawn), the inhibition is -17%.

As to `O=C(Cn1cnc([N+](=O)[O-])n1)NCCc1ccccc1`, the inhibition is 76.4% (active).

Consider `O=C(NC1CCN(Cc2ccccc2)CC1)c1cc(Br)c(Br)[nH]1`, for which the inhibition was 70.3% (active).

Consider `COc1ccc(CCNC(=O)C2CCCN(Cc3nc(-c4cccc(Cl)c4)oc3C)C2)cc1OC` (stereo not drawn), for which the inhibition was 61.6% (active).

With `COc1ccc(-c2cc(C(=O)N/N=C/c3cccnc3)c3ccccc3n2)c(OC)c1`, the inhibition was -3.19%.

Turning to `CCOC(=O)c1ccc(NC(=O)c2ccc(NC(=O)C3CCCO3)cc2)cc1` (stereo not drawn), the inhibition is 3.02%.

As to `CC(=O)Nc1nc2ccccc2n1Cc1ccc(C)cc1`, the inhibition was 79.7% (active).

As to `O=C(CN1CCN(S(=O)(=O)c2ccc(Br)cc2)CC1)Nc1ccccc1C(=O)c1ccccc1`, the inhibition was 56% (active).

`Cc1c(-c2ccccc2)nc(N)c(C#N)c1-c1cccs1`: the inhibition was 0.738%.

As for `O=C(NCc1ccncc1)c1ccc(NS(=O)(=O)c2cccc([N+](=O)[O-])c2)cc1`, the inhibition was -11.6%.

For `CC1(C)O[C@H]2CC(=O)OCC23[C@H]2CC[C@@]4(C)[C@H](c5ccoc5)OC(=O)[C@H]5O[C@]54[C@]2(C)C(=O)C[C@@H]13` (stereo partly drawn), the inhibition is -3.05%.

As to `Cc1ccc(Cc2nnc(SCC(=O)Nc3ccc(C)cc3C)[nH]c2=O)cc1`, the inhibition is -8.53%.

As for `O=S(=O)(c1ccccc1)N1CCC(c2ccccc2)CC1`, the inhibition is 0.981%.

As to `COC(C[C@@H]1O[C@@H]1C(=O)[C@@H](C)OCc1ccccc1)OC`, the inhibition was 3.07%.

In the case of `Cc1cc(C(=O)N/N=C/c2ccc(N3CCOCC3)cc2)c(C)o1`, the inhibition was 0.447%.

For the compound `COc1ccc(C(=O)N(CCN2CCOCC2)CC(=O)NC2CCCC2)cc1OC`, the inhibition is -3.29%.

With `CCN(C(=O)CSc1nnnn1-c1ccccc1OC)C1CCS(=O)(=O)C1` (stereo not drawn), the inhibition is -11.8%.

As to `COc1ccc(NS(=O)(=O)c2cc(NC(=O)C3CCCCC3)ccc2N2CCOCC2)cc1`, the inhibition is 8.84%.

Turning to `O=C(CCN1CCN(C/C=C/c2ccccc2)CC1)Nc1ccccc1Cl`, the inhibition was 33.5%.

Regarding `CC1CCCCN1S(=O)(=O)c1ccc(C(=O)Nc2nnc(-c3cccs3)o2)cc1` (stereo not drawn), the inhibition was 43.1%.

As for `O=c1cnnc(Nc2ccccc2F)[nH]1`, the inhibition was -1.79%.

As to `CN1CCN(/N=C/c2ccc(C#N)cc2)CC1`, the inhibition was 48.6%.

In the case of `O=C(Nc1cc(-c2nc3ncccc3o2)ccc1Cl)c1ccco1`, the inhibition was -11%.

Turning to `CCOC(=O)N1CCN(S(=O)(=O)c2ccc(-n3cnnn3)cc2)CC1`, the inhibition was 0.644%.

On to `CC(C)Nc1nnc(SC(C)C(=O)N(C)C2CCCCC2)s1` (stereo not drawn), for which the inhibition is -3%.

In the case of `FC(F)(F)c1ccc2c3n(nc2c1)CCN=C3c1ccc(Cl)cc1`, the inhibition was 1.67%.

With `COc1cccc(NC(=O)c2nn(C34CC5CC(CC(C5)C3)C4)cc2[N+](=O)[O-])c1`, the inhibition was 16.7%.

As for `c1ccc(-c2nnc(N3CCOCC3)c3ccccc23)cc1`, the inhibition is -1.66%.

Consider `COc1cc(NS(=O)(=O)c2ccc3ccccc3c2)c2ncccc2c1`, for which the inhibition was 76.5% (active).

`COc1ccc(CNC(=O)CNC(=O)c2sc3ccccc3c2Cl)cc1OC`: the inhibition is 13.1%.

In the case of `CCN(CC)C(=O)CSC1c2ccccc2C(=O)N1c1ccccc1` (stereo not drawn), the inhibition is -17.2%.

Consider `COc1ccc(CSc2nc(N3CCOCC3)c3c(c2C#N)CC(C)(C)OC3)cc1`, for which the inhibition was 60.5% (active).

For `Cc1ccc2nc(SCC(=O)N3CC(C)OC(C)C3)nc(=O)n2c1` (stereo not drawn), the inhibition was -6.75%.

As to `O=C(Nc1ccc(Sc2ccc(Br)cc2)cc1)c1ccco1`, the inhibition is -17.4%.

`CN1CCN(c2ccc(NC(=O)c3ccc4c(c3)[nH]c(=O)n4Cc3ccc(F)cc3)cc2)CC1`: the inhibition was 65.8% (active).

As to `COc1cccc2sc(N(CCCN(C)C)C(=O)C(c3ccccc3)c3ccccc3)nc12`, the inhibition was 31.5%.

In the case of `CN1CCN(NC(=O)c2ccc(S(=O)(=O)N3CCCCCC3)cc2)CC1`, the inhibition is 68.3% (active).

As to `CCOc1ccc(OCc2cccc(C(=O)N(CC)CC)c2)cc1`, the inhibition is 14.3%.

On to `O=C(C1=C[C@H](c2coc3ccccc3c2=O)C[C@H](OCc2ccc(CO)cc2)O1)N1CCN(Cc2ccccc2)CC1`, for which the inhibition was 33.6%.

In the case of `O=C(CSc1ncnc2c1nnn2Cc1ccc(F)cc1)NC1CCCC1`, the inhibition was 59.1% (active).

In the case of `O=C(C1=C[C@H](c2ccc(C(F)(F)F)cc2)C[C@H](OCc2ccc(CO)cc2)O1)N1CCN(Cc2ccccc2)CC1`, the inhibition is 40.5%.

As for `CN(CC(=O)Nc1ccc(S(=O)(=O)N2CCCC2)cc1)Cc1ccc(Cl)c(Cl)c1`, the inhibition was 55.8% (active).

With `COc1ccccc1CN1CCN(Cc2cc(OC)c(OC)cc2OC)CC1`, the inhibition was 25.3%.

Regarding `CC(=O)c1ccc(S(=O)(=O)NC2CC(=O)N(c3ccc4c(c3)OCCO4)C2)cc1` (stereo not drawn), the inhibition is 0.0508%.

For the compound `CCN(C(=O)COC(=O)C1CCN(S(=O)(=O)c2ccc(C)c(C)c2)CC1)C1CCS(=O)(=O)C1` (stereo not drawn), the inhibition was -2.19%.

With `COc1ccc(OC)c(C(c2nnnn2C(C)(C)C)N2CCc3ccccc3C2)c1` (stereo not drawn), the inhibition was 63.1% (active).

For `O=C(N/N=C/c1cccc([N+](=O)[O-])c1)c1ccncc1`, the inhibition was -13.8%.

As to `COc1ccc(C2CC(c3ccc([N+](=O)[O-])cc3)=NN2C(C)=O)cc1` (stereo not drawn), the inhibition was 4.42%.

For `Cn1nc([N+](=O)[O-])nc1Sc1ccc(C(C)(C)C)cc1`, the inhibition is 27%.

`O=C(CCl)NNc1nc(-c2ccccc2)c2cc(Cl)ccc2n1`: the inhibition was 3.67%.

In the case of `Oc1c(C(c2ccccn2)N2CCOCC2)ccc2cccnc12` (stereo not drawn), the inhibition is 10.2%.

`COC(=O)c1cnc(Nc2cc(C)ccc2OC)c2ccccc12`: the inhibition is -8.82%.

For `CCN(CC(=O)Nc1c(F)cccc1F)C(=O)c1ccc(-c2ccccc2)cc1`, the inhibition is -22.3%.

With `C=CCNC(=S)/N=c1/ccccn1Cc1ccccc1`, the inhibition was 36.1%.

In the case of `Cc1cc(S(=O)(=O)Nc2ccc(C(=O)NCC(c3ccco3)N3CCCC3)cc2)ccc1F` (stereo not drawn), the inhibition is 63.7% (active).

Consider `COc1ccc(C2CC(c3ccc(C)cc3)Nc3nc(N)nn32)cc1` (stereo not drawn), for which the inhibition is 61.3% (active).

With `Nc1scc[n+]1Cc1cccc2cccnc12`, the inhibition was -1.61%.

With `Cc1ccccc1OCC(=O)NNC(=O)c1ccc(-n2cncn2)c([N+](=O)[O-])c1`, the inhibition was 14.2%.

For the compound `Cc1nn(C)cc1S(=O)(=O)N1CCN(c2ccc(F)cc2)CC1`, the inhibition was 2.42%.

As to `Cc1c(NC(=O)CSc2nnnn2-c2ccc(C(=O)O)cc2)c(=O)n(-c2ccccc2)n1C`, the inhibition is -12.6%.

Take `Clc1ccc(C[n+]2cc(-c3ccccc3)n3c2CCC3)cc1`: the inhibition was 27.8%.

Take `O=C(CCc1ccccc1)Nc1ncc([N+](=O)[O-])s1`: the inhibition is 86.1% (active).

Turning to `CCOc1ccc2nc(N(CCCN(C)C)C(=O)c3ccc(C(=O)c4ccccc4)cc3)sc2c1`, the inhibition was 34.6%.

In the case of `CC1(c2ccccc2)NC(=O)N(CC(=O)Nc2cc(Cl)ccc2N2CCOCC2)C1=O` (stereo not drawn), the inhibition is 5.62%.

On to `O=C(Nc1cccc(Br)c1)c1ccc2snnc2c1`, for which the inhibition is 10.3%.

`CCc1ccc2c(c1)C1(NN=C(c3ccccc3)S1)C(=O)N2` (stereo not drawn): the inhibition is 73% (active).

On to `O=C(c1ccncc1)N1CCN(S(=O)(=O)c2cccc([N+](=O)[O-])c2)CC1`, for which the inhibition is 25.7%.

On to `O=C(CCNC(=O)c1ccc(Br)cc1)Nc1cccc(S(=O)(=O)N2CCCCC2)c1`, for which the inhibition was 3.39%.

Consider `Cc1cc(Nc2ccc(Br)cc2)nc2ccccc12`, for which the inhibition is 32.6%.

Consider `COc1ccc(N=Cc2c(O)[nH]c3ccccc23)cc1OC`, for which the inhibition is -17.8%.

As for `CCOc1ccc(/C=N/NC(N)=S)cc1`, the inhibition is 15.1%.

Regarding `CC(OC(=O)c1ccc(-n2cnnn2)cc1)C(=O)NCc1ccccc1` (stereo not drawn), the inhibition was -10.5%.

For `Cc1ccc(-c2nnc(SCC(=O)N/N=C/c3cccs3)n2-c2ccc(C)cc2)cc1`, the inhibition is 12.8%.

For the compound `N#Cc1c(/N=C/N2CCCC2)oc(-c2ccccc2)c1-c1ccccc1`, the inhibition is 37.2%.

As for `COc1ccc(C(CNC(=O)c2ccc(NS(=O)(=O)c3ccc(F)c(C)c3)cc2)N(C)C)cc1` (stereo not drawn), the inhibition is 3.47%.

As to `CCOC(=O)C1=C(c2ccccc2)N=C2SCC(=O)N2C1c1ccc(O)c(OC)c1` (stereo not drawn), the inhibition was -14.5%.

For the compound `COc1cc(C(=O)OCC(=O)N(CC(C)C)C2CCS(=O)(=O)C2)ccc1OCC(C)C` (stereo not drawn), the inhibition is 1.65%.

For `CCC(=O)Nc1ccc2nn(-c3ccc(F)cc3)nc2c1`, the inhibition was 55.3% (active).

In the case of `COc1cc(-c2cc(C(=O)OCC(=O)Nc3ccc4c(c3)OCO4)c3ccccc3n2)cc(OC)c1OC`, the inhibition was 5.72%.

Regarding `O=C(COC(=O)c1c2c(nc3ccccc13)/C(=C\c1cccs1)CCC2)Nc1ccccc1Cl`, the inhibition was 54.9% (active).

For the compound `CC1=NCCN1S(=O)(=O)c1cccc([N+](=O)[O-])c1`, the inhibition is 7.48%.

With `COc1cc(N)c(Cl)cc1C(=O)OCC(=O)c1ccc2c(c1)NC(=O)CO2`, the inhibition was -2.39%.

As for `COc1cc(C2/C(=C(\O)c3ccc4c(c3)CC(C)O4)C(=O)C(=O)N2c2nnc(C)s2)cc(OC)c1OC` (stereo not drawn), the inhibition was -5.79%.

Regarding `CC(OC(=O)c1ccc(S(=O)(=O)N2CCOCC2)cc1)c1ccccc1` (stereo not drawn), the inhibition is 1.58%.

As for `Cn1c(=O)c(=O)n(C)c2cc(S(=O)(=O)NCCc3ccccc3)ccc21`, the inhibition was -8.33%.

Take `CCCCCCCNC(=O)C1(CC2CC(c3cccc(Br)c3)=NO2)CCN(C(=O)c2cc(OCC)c(OCC)c(OCC)c2)CC1` (stereo not drawn): the inhibition is 28.4%.

Turning to `Oc1ccc(/C=N/Nc2nc(-c3ccccc3F)nc3ccccc23)c(O)c1`, the inhibition is -4.73%.

Regarding `CC(NC(=O)c1cc2cc(Cl)ccc2oc1=N)c1ccccc1` (stereo not drawn), the inhibition was -3.32%.
